Source: ChEMBL document CHEMBL1177873, “Synthesis and evaluation of some new benzothiazole derivatives as potential antimicrobial agents” (Eur J Med Chem, 2010)
In brackets after ≈: the same amount, converted by molar mass. Activity calls are given as the source filed them. No cut-off for these calls is given here.

Assays:
Bacillus subtilis [1] = test: Antibacterial activity against Bacillus subtilis MTCC 441 at 200 ug/ml after 24 hrs by cup-plate method; type: functional, organism-based
How it was run: (§1)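 Cup-plate diffusion in nutrient agar, incubated 24 h at 37 °C. Compounds dissolved in DMF and tested at the single concentration given in the line. DMF served as the solvent control and ciprofloxacin as the reference standard. Read-out is the zone of inhibition diameter in mm.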

Escherichia coli [2] = test: Antibacterial activity against Escherichia coli MTCC 443 at 500 ug/ml after 24 hrs by cup-plate method; type: functional, organism-based; how it was run: as §1
Aspergillus niger = test: Antifungal activity against Aspergillus niger MTCC 282 at 30 ug/ml after 48 hrs by cup-plate method; type: functional; conditions: MTCC 282, 48 h, read-out: DIZ
How it was run: (§2)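 Cup-plate diffusion on Sabouraud's dextrose agar, incubated 48 h at 28 °C. Compounds in DMF, which also served as the control, with fluconazole as the reference standard.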

Escherichia coli [3] = test: Antibacterial activity against Escherichia coli MTCC 443 at 200 ug/ml after 24 hrs by cup-plate method; type: functional, organism-based; how it was run: as §1
Escherichia coli [4] = test: Antibacterial activity against Escherichia coli MTCC 443 at 100 ug/ml after 24 hrs by cup-plate method relative to ciprofloxacin; type: functional, organism-based
Bacillus subtilis [5] = test: Antibacterial activity against Bacillus subtilis MTCC 441 at 1 ug/ml after 24 hrs by cup-plate method; type: functional, organism-based; how it was run: as §1
Streptomyces griseus [6] = test: Antibacterial activity against Streptomyces griseus MTCC 1540 at 100 ug/ml after 24 hrs by cup-plate method; type: functional, organism-based; how it was run: as §1
Escherichia coli [7] = test: Antibacterial activity against Escherichia coli MTCC 443 at 1 ug/ml after 24 hrs by cup-plate method; type: functional, organism-based; how it was run: as §1
Bacillus subtilis [8] = test: Antibacterial activity against Bacillus subtilis MTCC 441 at 500 ug/ml after 24 hrs by cup-plate method; type: functional, organism-based; how it was run: as §1
Streptomyces griseus [9] = test: Antibacterial activity against Streptomyces griseus MTCC 1540 at 1 ug/ml after 24 hrs by cup-plate method; type: functional, organism-based; how it was run: as §1
Streptomyces griseus [10] = test: Antibacterial activity against Streptomyces griseus MTCC 1540 after 24 hrs; type: functional; conditions: MTCC 1540, 24 h
How it was run: (§3)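 MIC was taken as the lowest concentration giving 100% growth inhibition relative to a drug-free control, after 24 h at 37 °C in nutrient agar. Compounds were dissolved in DMF, and ciprofloxacin was the reference.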

Streptomyces griseus [11] = test: Antibacterial activity against Streptomyces griseus MTCC 1540 at 200 ug/ml after 24 hrs by cup-plate method; type: functional, organism-based; how it was run: as §1
Streptomyces griseus [12] = test: Antibacterial activity against Streptomyces griseus MTCC 1540 at 500 ug/ml after 24 hrs by cup-plate method; type: functional, organism-based; how it was run: as §1
Bacillus subtilis [13] = test: Antibacterial activity against Bacillus subtilis MTCC 441 at 10 ug/ml after 24 hrs by cup-plate method relative to ciprofloxacin; type: functional, organism-based
Bacillus subtilis [14] = test: Antibacterial activity against Bacillus subtilis MTCC 441 after 24 hrs; type: functional; conditions: MTCC 441, 24 h; how it was run: as §3
Escherichia coli [15] = test: Antibacterial activity against Escherichia coli MTCC 443 at 10 ug/ml after 24 hrs by cup-plate method relative to ciprofloxacin; type: functional, organism-based
Candida albicans = test: Antifungal activity against Candida albicans MTCC 227 at 30 ug/ml after 48 hrs by cup-plate method; type: functional; conditions: MTCC 227, 48 h, read-out: DIZ; how it was run: as §2
Bacillus subtilis [16] = test: Antibacterial activity against Bacillus subtilis MTCC 441 at 100 ug/ml after 24 hrs by cup-plate method relative to ciprofloxacin; type: functional, organism-based
Streptomyces griseus [17] = test: Antibacterial activity against Streptomyces griseus MTCC 1540 at 10 ug/ml after 24 hrs by cup-plate method relative to ciprofloxacin; type: functional, organism-based
Escherichia coli [18] = test: Antibacterial activity against Escherichia coli MTCC 443 after 24 hrs; type: functional; conditions: MTCC 443, 24 h; how it was run: as §3
Escherichia coli [19] = test: Antibacterial activity against Escherichia coli MTCC 443 at 100 ug/ml after 24 hrs by cup-plate method; type: functional, organism-based; how it was run: as §1
Bacillus subtilis [20] = test: Antibacterial activity against Bacillus subtilis MTCC 441 at 10 ug/ml after 24 hrs by cup-plate method; type: functional, organism-based; how it was run: as §1
Escherichia coli [21] = test: Antibacterial activity against Escherichia coli MTCC 443 at 10 ug/ml after 24 hrs by cup-plate method; type: functional, organism-based; how it was run: as §1
Streptomyces griseus [22] = test: Antibacterial activity against Streptomyces griseus MTCC 1540 at 10 ug/ml after 24 hrs by cup-plate method; type: functional, organism-based; how it was run: as §1
Bacillus subtilis [23] = test: Antibacterial activity against Bacillus subtilis MTCC 441 at 100 ug/ml after 24 hrs by cup-plate method; type: functional, organism-based; how it was run: as §1
Bacillus subtilis [24] = test: Antibacterial activity against Bacillus subtilis MTCC 441 at 200 ug/ml after 24 hrs by cup-plate method relative to ciprofloxacin; type: functional, organism-based
Escherichia coli [25] = test: Antibacterial activity against Escherichia coli MTCC 443 at 200 ug/ml after 24 hrs by cup-plate method relative to ciprofloxacin; type: functional, organism-based
Streptomyces griseus [26] = test: Antibacterial activity against Streptomyces griseus MTCC 1540 at 200 ug/ml after 24 hrs by cup-plate method relative to ciprofloxacin; type: functional, organism-based
Streptomyces griseus [27] = test: Antibacterial activity against Streptomyces griseus MTCC 1540 at 100 ug/ml after 24 hrs by cup-plate method relative to ciprofloxacin; type: functional, organism-based

Row | SMILES | Activity (Bacillus subtilis [1]) | Activity (Escherichia coli [2]) | zone of inhibition at 30 µg/mL (Aspergillus niger) [mm] | Activity (Escherichia coli [3]) | Activity (Escherichia coli [4]) | Activity (Bacillus subtilis [5]) | Activity (Streptomyces griseus [6]) | Activity (Escherichia coli [7]) | Activity (Bacillus subtilis [8]) | Activity (Streptomyces griseus [9]) | MIC (Streptomyces griseus [10]) [µg/mL] | Activity (Streptomyces griseus [11]) | Activity (Streptomyces griseus [12]) | Activity (Bacillus subtilis [13]) | MIC (Bacillus subtilis [14]) [µg/mL] | Activity (Escherichia coli [15]) | zone of inhibition at 30 µg/mL (Candida albicans) [mm] | Activity (Bacillus subtilis [16]) | MIC (Escherichia coli [18]) [µg/mL] | Activity (Streptomyces griseus [22]) | also measured
1 | Sc1nnc(CCNc2nc3ccccc3s2)n1/N=C/c1ccccc1Cl | Active | Active | 16 | Active | Active | inactive | inactive | inactive | Active | inactive | 200 (≈ 482 µM) | Active | Active | Active | 200 (≈ 482 µM) | Active | 22 | inactive | 200 (≈ 482 µM) | – | Activity (Streptomyces griseus [17]): Active
2 | O=C(O)c1cn(C2CC2)c2cc(N3CCNCC3)c(F)cc2c1=O [CIPROFLOXACIN] | Active | Active | – | Active | – | inactive | Active | inactive | Active | inactive | 10 (≈ 30.2 µM) | Active | Active | – | 10 (≈ 30.2 µM) | – | – | – | – | Active | Activity (Escherichia coli [19]): Active; Activity (Bacillus subtilis [20]): Active; Activity (Escherichia coli [21]): Active; Activity (Bacillus subtilis [23]): Active
3 | CN(C)c1ccc(/C=N/n2c(S)nnc2CCNc2nc3ccccc3s2)cc1 | Active | Active | 10 | Active | – | inactive | Active | inactive | Active | inactive | 100 (≈ 236 µM) | Active | Active | inactive | 100 (≈ 236 µM) | Active | 16 | – | 100 (≈ 236 µM) | inactive | Activity (Escherichia coli [19]): Active; Activity (Bacillus subtilis [23]): Active
4 | COc1ccc(/C=N/n2c(S)nnc2CCNc2nc3ccccc3s2)cc1OC | – | Active | 22 | Active | – | inactive | Active | inactive | Active | inactive | 100 (≈ 227 µM) | Active | Active | – | 500 (≈ 1130 µM) | – | 22 | inactive | 100 (≈ 227 µM) | inactive | Activity (Escherichia coli [19]): Active; Activity (Bacillus subtilis [20]): inactive; Activity (Escherichia coli [21]): inactive; Activity (Bacillus subtilis [24]): Active
5 | Sc1nnc(CCNc2nc3ccccc3s2)n1/N=C/c1ccccc1 | – | Active | 16 | – | inactive | inactive | inactive | inactive | Active | inactive | 500 (≈ 1310 µM) | – | Active | – | 500 (≈ 1310 µM) | – | 22 | inactive | 500 (≈ 1310 µM) | inactive | Activity (Bacillus subtilis [20]): inactive; Activity (Escherichia coli [25]): Active; Activity (Escherichia coli [21]): inactive; Activity (Streptomyces griseus [26]): Active; Activity (Bacillus subtilis [24]): Active
6 | O=[N+]([O-])c1ccccc1/C=N/n1c(S)nnc1CCNc1nc2ccccc2s1 | Active | Active | 10 | Active | Active | inactive | – | inactive | Active | inactive | 200 (≈ 470 µM) | Active | Active | inactive | 200 (≈ 470 µM) | – | < 10 | Active | 200 (≈ 470 µM) | – | Activity (Escherichia coli [21]): inactive; Activity (Streptomyces griseus [17]): inactive; Activity (Streptomyces griseus [27]): Active
7 | Oc1ccc(/C=N/n2c(S)nnc2CCNc2nc3ccccc3s2)cc1 | Active | Active | 10 | Active | Active | inactive | Active | inactive | Active | inactive | 100 (≈ 252 µM) | Active | Active | inactive | 100 (≈ 252 µM) | inactive | 22 | – | 200 (≈ 504 µM) | – | Activity (Streptomyces griseus [17]): inactive; Activity (Bacillus subtilis [23]): Active
8 | OC(Cn1cncn1)(Cn1cncn1)c1ccc(F)cc1F [FLUCONAZOLE] | – | – | 22 | – | – | – | – | – | – | – | – | – | – | – | – | – | 22 | – | – | – | –
9 | O=[N+]([O-])c1cccc(/C=N/n2c(S)nnc2CCNc2nc3ccccc3s2)c1 | Active | Active | < 10 | Active | inactive | inactive | – | inactive | Active | inactive | 200 (≈ 470 µM) | Active | Active | – | 200 (≈ 470 µM) | inactive | 10 | Active | 200 (≈ 470 µM) | inactive | Activity (Bacillus subtilis [20]): inactive; Activity (Streptomyces griseus [27]): Active
